Here are results for three molecules from ChEMBL document CHEMBL4145471, “New 1,5 and 2,5-disubstituted tetrazoles-dependent activity towards surface barrier of Candida albicans” (Eur J Med Chem, 2018).

One may read the residual activity as the share of the control activity or signal that is left under treatment. One may read the MIC as the lowest concentration found to suppress growth.

In data set [1] the test system is Candida albicans. As to the kind of experiment: Antifungal activity against Candida albicans ATCC 90028 assessed as inhibition of metabolic activity at 2.5 ug/ml after 48 hrs in presence of 80 ug/ml fluconazol by XTT assay relative to control. The data set is classed as functional. The settings on record: values are per cent of control. Summed up: (§1)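 C. albicans ATCC 90028 in checkerboard: fluconazole serial dilutions (80-1.25 µg/mL) crossed with tetrazole (80-1.25 µg/mL final), M27-A3 inoculum in RPMI 1640, 35°C for 48 h. Metabolic activity measured by XTT reduction, read at 475 nm (660 nm reference). Activity expressed relative to untreated growth control absorbance.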

Data set [2] relates to Candida albicans. As to the kind of experiment: Antifungal activity against Candida albicans ATCC 90028 at 16 ug/ml after 48 hrs relative to control. Format: functional. An outline of the steps:
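Planktonic broth microdilution per M27-A3 in MOPS-buffered RPMI 1640 (pH 7.0), final inoculum 1.8×10^3 cells/mL, compounds 0.0313–16 µg/mL from 1600 µg/mL stocks in ethanol or DMSO. Incubated at 35°C without agitation; OD405 read at 18 and 48 h. % inhibition was derived from test, sterility (no inoculum) and solvent growth-control wells. Amphotericin B at 0.5 µg/mL served as the 100% control.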

Data set [3] concerns Candida albicans. As to the kind of experiment: Antifungal activity against Candida albicans ATCC 90028 assessed as metabolic activity at 40 ug/ml after 48 hrs in presence of 2.5 ug/ml fluconazol by XTT assay relative to control. On the technique in general: Tetrazolium assays rely on reduction of a dye to a coloured formazan, in cell work by metabolically active cells.
Data set [4] concerns Candida albicans. As to the kind of experiment: Synergistic antifungal activity against Candida albicans ATCC 90028 at 20 ug/ml after 48 hrs in presence of 20 ug/ml fluconazol by checkerboard assay relative to control. The data set is classed as functional. The following applies: ATCC 90028, 48 h, read-out: GI. An outline of the steps:
(§2)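 Checkerboard in C. albicans ATCC 90028, inoculum prepared per CLSI M27-A3 in RPMI. Fluconazole serially diluted 80-1.25 µg/mL across the plate against the partner compound at 80-1.25 µg/mL final. Incubated 48 h at 35°C. Metabolic activity read by XTT reduction at 475 nm (660 nm reference), given as % of the untreated growth control.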

Data set [5] concerns Candida albicans. Briefly: Antifungal activity against Candida albicans ATCC 90028 assessed as inhibition of metabolic activity at 5 ug/ml after 48 hrs in presence of 10 ug/ml fluconazol by XTT assay relative to control. The settings on record: values are per cent of control. Format: functional. Summed up: (§3)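 Checkerboard against strain ATCC 90028, inoculum per M27-A3: fluconazole 80-1.25 µg/mL on one axis, tetrazole 80-1.25 µg/mL on the other. Plates at 35°C for 48 h, then XTT metabolic reduction read at 475 nm (660 nm reference). Activity is the drop in mean absorbance against untreated growth control. FICs and their summed FIC index are taken at 50% reduction in metabolic activity.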

The test system of data set [6] is Candida albicans. As to the kind of experiment: Synergistic antifungal activity against Candida albicans ATCC 90028 at 80 ug/ml after 48 hrs in presence of 80 ug/ml fluconazol by checkerboard assay relative to control. Format: functional. The settings on record: ATCC 90028, 48 h, read-out: GI. Summed up: as §2
For data set [7], the system named is Candida albicans. As to the kind of experiment: Antifungal activity against Candida albicans ATCC 90028 assessed as metabolic activity at 80 ug/ml after 48 hrs in presence of 2.5 ug/ml fluconazol by XTT assay relative to control.
The subject of data set [8] is Candida albicans. Briefly: Antifungal activity against Candida albicans ATCC 90028 at 0.0625 ug/ml after 18 hrs relative to control. Format: functional.
In data set [9] the test system is Candida albicans. As to the kind of experiment: Synergistic antifungal activity against Candida albicans ATCC 90028 at 5 ug/ml after 48 hrs in presence of 80 ug/ml fluconazol by checkerboard assay relative to control. The data set is classed as functional. An outline of the steps: as §2
Data set [10] concerns Candida albicans. Briefly: Antifungal activity against Candida albicans ATCC 90028 assessed as metabolic activity at 40 ug/ml after 48 hrs in presence of 10 ug/ml fluconazol by XTT assay relative to control.
For data set [11], the system named is Candida albicans. As to the kind of experiment: Antifungal activity against Candida albicans ATCC 90028 after 48 hrs by M27-A3 microdilution method. Format: functional. The settings on record: ATCC 90028, 48 h. For orientation: Broth dilution looks for growth in wells or tubes with falling amounts of substance.
Data set [12] deals with Candida albicans. Briefly: Synergistic antifungal activity against Candida albicans ATCC 90028 at 20 ug/ml after 48 hrs in presence of 5 ug/ml fluconazol by checkerboard assay relative to control. The data set is classed as functional. An outline of the steps:
as §2

Data set [13] deals with Candida albicans. As to the kind of experiment: Synergistic antifungal activity against Candida albicans ATCC 90028 assessed as fluconazol FIC at 1.25 to 80 ug/ml after 48 hrs by checkerboard assay. Format: functional. Summed up: (§4)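 Checkerboard per M27-A3 against ATCC 90028: fluconazole at 80–1.25 µg/mL horizontally and partner compound at 80–1.25 µg/mL vertically, 100 µL yeast inoculum per well, 35°C for 48 h. After 48 h, metabolic activity was measured by XTT reduction at 475 nm (660 nm reference) relative to untreated growth control. FIC index is the sum of the FICs; <1 was defined as synergism and >1 as antagonism.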

Data set [14] relates to Candida albicans. Briefly: Antifungal activity against Candida albicans ATCC 90028 assessed as inhibition of metabolic activity at 2.5 ug/ml after 48 hrs in presence of 1.25 ug/ml fluconazol by XTT assay relative to control. Format: functional. The following applies: values are per cent of control. Summed up: as §1
Data set [15] concerns Candida albicans. As to the kind of experiment: Synergistic antifungal activity against Candida albicans ATCC 90028 at 10 ug/ml after 48 hrs in presence of 5 ug/ml fluconazol by checkerboard assay relative to control. The data set is classed as functional. An outline of the steps:
as §4

The test system of data set [16] is Candida albicans. Briefly: Synergistic antifungal activity against Candida albicans ATCC 90028 at 5 ug/ml after 48 hrs in presence of 5 ug/ml fluconazol by checkerboard assay relative to control. The data set is classed as functional. The settings on record: ATCC 90028, 48 h, read-out: GI. Summed up:
as §2

In data set [17] the test system is Candida albicans. Briefly: Antifungal activity against Candida albicans ATCC 90028 assessed as inhibition of metabolic activity at 5 ug/ml after 48 hrs in presence of 80 ug/ml fluconazol by XTT assay relative to control. Format: functional. The following applies: values are per cent of control. An outline of the steps:
as §3

Data set [18] relates to Candida albicans. Briefly: Antifungal activity against Candida albicans ATCC 90028 assessed as inhibition of metabolic activity at 1.25 ug/ml after 48 hrs in presence of 5 ug/ml fluconazol by XTT assay relative to control. Format: functional. The following applies: values are per cent of control. Summed up: as §3
Data set [19] concerns Candida albicans. Briefly: Antifungal activity against Candida albicans ATCC 90028 assessed as inhibition of metabolic activity at 1.25 ug/ml after 48 hrs in presence of 20 ug/ml fluconazol by XTT assay relative to control. The data set is classed as functional. The following applies: values are per cent of control. Summed up:
as §3

Data set [20] deals with Candida albicans. As to the kind of experiment: Antifungal activity against Candida albicans ATCC 90028 assessed as metabolic activity at 40 ug/ml after 48 hrs in presence of 40 ug/ml fluconazol by XTT assay relative to control. The following applies: ATCC 90028, 48 h.
A further data set deals with Caco-2. Briefly: Cytotoxicity against human Caco2 cells assessed as reduction in cell viability at 256 ug/ml after 18 hrs by XTT assay ralative to control. Format: cell-based. The settings on record: caco-2, 18 h. Summed up: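 Caco-2 cells were exposed to compound at 256, 16 or 0.0313 µg/mL for 18 h, then given XTT reagent for 4–6 h. Absorbance was read at 475 nm with a 660 nm reference, and viability and toxicity were expressed as %. CC50 was taken as the concentration giving 50% viability loss. Means ± SD of three independent experiments, samples in duplicate.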

Take `CCOC(=O)CCn1nnc(-c2ccccc2)n1`: the residual activity with Candida albicans [1] was 72.63%; with Candida albicans [5] it was 69.35%; with Candida albicans [14], 90.2%; in the data set on Candida albicans [17] it was 71.92%; with Candida albicans [18] it was 100%; with Candida albicans [19], 62.2%. For the same molecule, the Activity in the data set with Candida albicans [2] is listed as 99.65%; in the data set with Candida albicans [8], 99.57%; with Caco-2, 45.49%. Further, the Metabolic activity stood at 61.61% in the data set with Candida albicans [3], 64.31% in the data set on Candida albicans [7] and 56.45% in the data set with Candida albicans [10]. Further, in the data set on Candida albicans [4], the inhibition of growth at 20 µg/mL turned out to be 99.5%. The inhibition of growth at 80 µg/mL in the data set with Candida albicans [6] worked out at 99.6%. The “growth inhibition (GI)” value in the data set on Candida albicans [9] is listed as 99.61%; in the data set on Candida albicans [12] it was 98.72%; in the data set with Candida albicans [15], 98.97%. The same molecule showed an MIC against Candida albicans [11] above 16 µg/mL. Besides, in the data set on Candida albicans [13], the FIC is on record as 5. Also, in the data set on Candida albicans [16], the inhibition of growth at 5 µg/mL is 99.1%. In addition, the Metabolic activity at 40 µg/mL in the data set on Candida albicans [20] came to 100%.

With `Cc1ccc(-c2nnn(CCCN3CCOCC3)n2)cc1`, the residual activity is 84.01% with Candida albicans [1]; 81.48% in the data set with Candida albicans [5]; 100% in the data set on Candida albicans [14]; 88.19% in the data set with Candida albicans [17]; 100% in the data set on Candida albicans [18]; 100% in the data set with Candida albicans [19]. Besides, the Activity in the data set with Candida albicans [2] is given as 99.44%; with Candida albicans [8], 99.5%; in the data set on Caco-2, 13.04%. Also, the Metabolic activity with Candida albicans [3] is on record as 26.03%; in the data set with Candida albicans [7], 78.22%; in the data set on Candida albicans [10], 28.26%. In addition, the inhibition of growth at 20 µg/mL in the data set on Candida albicans [4] was 99.1%. For the same molecule, the inhibition of growth at 80 µg/mL in the data set on Candida albicans [6] amounted to 99.5%. For the same molecule, the “growth inhibition (GI)” value stood at 99.47% with Candida albicans [9], 98.27% in the data set on Candida albicans [12] and 98.12% with Candida albicans [15]. The molecule further came in with a minimal inhibitory concentration (MIC) in the data set on Candida albicans [11] above 16 µg/mL. In the data set on Candida albicans [13], the FIC was 5. Further, the inhibition of growth at 5 µg/mL in the data set with Candida albicans [16] worked out at 98.7%. Further, in the data set on Candida albicans [20], the Metabolic activity at 40 µg/mL was 95.3%.

`ClCCCn1nnnc1-c1ccccc1Cl`: the residual activity is recorded as 80.42% with Candida albicans [1]; 66.6% in the data set with Candida albicans [5]; 0% in the data set with Candida albicans [14]; 77.27% with Candida albicans [17]; 100% with Candida albicans [18]; 60.65% in the data set with Candida albicans [19]. In addition, the Activity turned out to be 99.39% with Candida albicans [2], 99.9% in the data set on Candida albicans [8] and 63.27% with Caco-2. Also, the values for the Metabolic activity in the data set on Candida albicans [3], in the data set with Candida albicans [7] and in the data set with Candida albicans [10] were 75.66%, 59.43% and 70.86%, respectively. Also, the inhibition of growth at 20 µg/mL in the data set on Candida albicans [4] was found to be 99.7%. For the same molecule, the inhibition of growth at 80 µg/mL in the data set on Candida albicans [6] was 99.8%. Besides, the “growth inhibition (GI)” value with Candida albicans [9] came out at 99.34%; in the data set on Candida albicans [12] it was 99.02%; in the data set on Candida albicans [15] it was 98.9%. In the data set on Candida albicans [11], this molecule returned an MIC above 16 µg/mL. Further, the FIC with Candida albicans [13] is 5. Besides, the “fold change (FC)” value in the data set on Candida albicans [13] is reported as 5. In addition, in the data set with Candida albicans [16], the inhibition of growth at 5 µg/mL was found to be 98.8%. In the data set with Candida albicans [20], the Metabolic activity at 40 µg/mL was determined as 100%.
